MIC data for 10 molecules are collected here from ChEMBL document CHEMBL1155834, “Antimicrobial diterpenes from Trigonostemon chinensis” (2008).

What is called MIC is the lowest concentration that inhibits growth of the organism. A lower MIC goes with a more susceptible organism.

Common to all, as to format: functional
For one experiment, the system named is Shigella flexneri. Nature of the experiment: Antibacterial activity against Shigella flexneri after 18 hrs. The gist of the method: (§1)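 Broth dilution in Mueller Hinton broth, compounds dissolved in DMSO. Cells incubated aerobically with compound at 37 °C for 18 h, with DMSO-only blank cultures. MIC is the lowest concentration giving complete inhibition of visible growth.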

The next experiment has as its system Pseudomonas aeruginosa. Description: Antibacterial activity against Pseudomonas aeruginosa after 18 hrs. The gist of the method:
as §1

The test system of a further experiment is Candida albicans. Nature of the experiment: Antifungal activity against Candida albicans after 48 hrs. Summed up:
(§2)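 Fungi grown in Sabouraud dextrose broth with compound at 37 °C for 48 h. MIC is the lowest concentration completely inhibiting visible growth.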

In a further experiment the test system is Bacillus subtilis. Nature of the experiment: Antibacterial activity against Bacillus subtilis CMCC 63501 after 18 hrs. The gist of the method: as §1
In experiment [1] the test system is Staphylococcus epidermidis. Description: Antibacterial activity against Staphylococcus epidermidis ATCC 12228 after 18 hrs. The conditions noted are these: ATCC 12228, 18 h. Summed up: as §1
The next experiment deals with Escherichia coli. Description: Antibacterial activity against Escherichia coli after 18 hrs. Summed up:
as §1

Experiment [2] concerns Helicobacter pylori. Nature of the experiment: Antibacterial activity against Helicobacter pylori SS1 after 96 hrs. The conditions noted are these: SS1, 96 h. The gist of the method: (§3)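 Agar plates inoculated with H. pylori cells suspended in saline at 10^8 cfu/mL, incubated 37 °C for 96 h microaerobically (5% O2, 10% CO2, 85% N2) alongside blank and positive controls. Triplicate tests.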

A further experiment has as its system Micrococcus luteus. Description: Antibacterial activity against Micrococcus luteus ATCC 9341 after 18 hrs. Particulars: ATCC 9341, 18 h. Summed up:
as §1

Experiment [3] deals with Helicobacter pylori. Description: Antibacterial activity against metronidazole-resistant Helicobacter pylori ATCC 43504 after 96 hrs. The conditions noted are these: ATCC 43504, 96 h. Summed up: as §3
Another experiment deals with Staphylococcus aureus. Description: Antibacterial activity against Staphylococcus aureus ATCC 25923 after 18 hrs. Particulars: ATCC 25923, 18 h. The gist of the method: as §1
The subject of another experiment is Nannizzia gypsea. Description: Antifungal activity against Microsporum gypseum after 48 hrs. Summed up:
as §2

Molecules are shown by their SMILES. Converted amounts (≈) assume the structure as drawn.

`C=Cc1c(C)c(O)cc2c1CC[C@H](C(=C)C)[C@@]2(C)CCC(=O)OC`: the MIC against Shigella flexneri is above 50 µg/mL; in the experiment on Pseudomonas aeruginosa it was above 50 µg/mL; in the experiment on Candida albicans, above 50 µg/mL; with Bacillus subtilis, 3.12 µg/mL (≈ 9.5 µM); in experiment [1], 6.25 µg/mL (≈ 19 µM); with Escherichia coli, above 50 µg/mL. Also, the MIC in the experiment with Helicobacter pylori [2] is 25 µg/mL (≈ 76.1 µM); with Micrococcus luteus, 6.25 µg/mL (≈ 19 µM); in the experiment with Helicobacter pylori [3], 50 µg/mL (≈ 152 µM); in the experiment on Staphylococcus aureus, 12.5 µg/mL (≈ 38.1 µM); in the experiment with Nannizzia gypsea it was 50 µg/mL (≈ 152 µM).

As to `C=Cc1c(C)c(O)cc2c1CC[C@H](C(=C)C)[C@@]2(C)CCC(=O)O`, the MIC (in the experiment with Shigella flexneri; against Pseudomonas aeruginosa; in the experiment with Candida albicans; against Bacillus subtilis; in experiment [1]; against Escherichia coli) was above 50 µg/mL throughout. Besides, the MIC is 25 µg/mL (≈ 79.5 µM) against Helicobacter pylori [2]; above 50 µg/mL against Micrococcus luteus; above 50 µg/mL against Helicobacter pylori [3]; above 50 µg/mL against Staphylococcus aureus; above 50 µg/mL with Nannizzia gypsea.

Regarding `C=CCc1ccc(O)c(-c2cc(CC=C)ccc2O)c1` [MAGNOLOL], the MIC with Shigella flexneri is above 50 µg/mL; in the experiment with Pseudomonas aeruginosa, above 50 µg/mL; in the experiment with Bacillus subtilis it was 12.5 µg/mL (≈ 46.9 µM); in experiment [1], 6.25 µg/mL (≈ 23.5 µM); in the experiment with Escherichia coli it was above 50 µg/mL; with Micrococcus luteus it was 6.25 µg/mL (≈ 23.5 µM). In the experiment on Staphylococcus aureus, this molecule yielded an MIC of 12.5 µg/mL (≈ 46.9 µM).

Turning to `Cc1ncc([N+](=O)[O-])n1CCO` [METRONIDAZOLE], the MIC against Helicobacter pylori [2] was found to be 0.5 µg/mL (≈ 2.92 µM); in the experiment on Helicobacter pylori [3] it was 128 µg/mL (≈ 748 µM).

As to `COC(=O)C1=CC[C@@]23CC[C@@H]([C@@](C)(/C=C/C=C(\C)C(=O)O)OC2=O)[C@@]3(OC(C)=O)CC1` [PSEUDOLARIC ACID B], the MIC in the experiment on Candida albicans was 6.25 µg/mL (≈ 14.5 µM); in the experiment on Nannizzia gypsea, 12.5 µg/mL (≈ 28.9 µM).

Turning to `C=CC1=C(C)C(=O)C=C2[C@@]1(O)CC[C@H](C(=C)C)[C@@]2(C)CCC(=O)OC` [TRIGONOCHINENE A], the MIC (in the experiment with Shigella flexneri; with Pseudomonas aeruginosa; against Candida albicans; with Bacillus subtilis; in [1]; with Escherichia coli) was above 50 µg/mL each time. In addition, the MIC in the experiment with Helicobacter pylori [2] was 25 µg/mL (≈ 72.6 µM); in the experiment with Micrococcus luteus it was above 50 µg/mL; in the experiment with Helicobacter pylori [3], 50 µg/mL (≈ 145 µM); with Staphylococcus aureus it was above 50 µg/mL; with Nannizzia gypsea it was above 50 µg/mL.

As to `C=CC1=C(C)C(=O)C=C2[C@]1(O)CC[C@H](C(=C)C)[C@@]2(C)CCC(=O)OC` [TRIGONOCHINENE B], the MIC (in the experiment with Shigella flexneri; in the experiment with Pseudomonas aeruginosa; against Candida albicans; against Bacillus subtilis; in experiment [1]; in the experiment on Escherichia coli) was above 50 µg/mL throughout. For the same molecule, the minimum inhibitory concentration (MIC) in the experiment with Helicobacter pylori [2] is 12.5 µg/mL (≈ 36.3 µM); against Micrococcus luteus, above 50 µg/mL; in the experiment with Helicobacter pylori [3], 25 µg/mL (≈ 72.6 µM); with Staphylococcus aureus, above 50 µg/mL; against Nannizzia gypsea, above 50 µg/mL.

Turning to `C=CC1=C(C)C(=O)C=C2[C@]1(OO)CC[C@H](C(=C)C)[C@@]2(C)CCC(=O)OC` [TRIGONOCHINENE C], the MIC against Shigella flexneri was above 50 µg/mL; in the experiment with Pseudomonas aeruginosa, above 50 µg/mL; against Candida albicans it was above 50 µg/mL; against Bacillus subtilis, 12.5 µg/mL (≈ 34.7 µM); in experiment [1], 25 µg/mL (≈ 69.4 µM); with Escherichia coli, above 50 µg/mL. The MIC in the experiment with Helicobacter pylori [2] is 50 µg/mL (≈ 139 µM); in the experiment on Micrococcus luteus it was 12.5 µg/mL (≈ 34.7 µM); in the experiment on Helicobacter pylori [3], 50 µg/mL (≈ 139 µM); with Staphylococcus aureus, 50 µg/mL (≈ 139 µM); in the experiment with Nannizzia gypsea, above 50 µg/mL.

As to `C=CC1=C(C)C(=O)C=C2[C@]13O[C@H]3C[C@H](C(=C)C)[C@@]2(C)CCC(=O)OC` [TRIGONOCHINENE D], the MIC (with Shigella flexneri; in the experiment with Pseudomonas aeruginosa; with Candida albicans; in the experiment on Bacillus subtilis; in [1]; in the experiment on Escherichia coli) was above 50 µg/mL throughout. Moreover, the MIC is 25 µg/mL (≈ 73 µM) with Helicobacter pylori [2]; above 50 µg/mL with Micrococcus luteus; 50 µg/mL (≈ 146 µM) against Helicobacter pylori [3]; above 50 µg/mL in the experiment on Staphylococcus aureus; above 50 µg/mL against Nannizzia gypsea.

On to `COc1cc2c(cc(OC)c3cc(C)c(O)cc32)c(C)c1O` [TRIGONOCHINENE E], for which the MIC against Shigella flexneri is above 50 µg/mL; in the experiment with Pseudomonas aeruginosa, above 50 µg/mL; in the experiment on Candida albicans it was 12.5 µg/mL (≈ 41.9 µM); against Bacillus subtilis, above 50 µg/mL; in experiment [1] it was 6.25 µg/mL (≈ 20.9 µM); against Escherichia coli, above 50 µg/mL. The MIC with Helicobacter pylori [2] is 25 µg/mL (≈ 83.8 µM); in the experiment with Micrococcus luteus, 12.5 µg/mL (≈ 41.9 µM); against Helicobacter pylori [3], above 50 µg/mL; in the experiment with Staphylococcus aureus, 6.25 µg/mL (≈ 20.9 µM); with Nannizzia gypsea it was 6.25 µg/mL (≈ 20.9 µM).
